Results from ChEMBL document CHEMBL4043178, “Synthesis and evaluation of analogs of 5'-(((Z)-4-amino-2-butenyl)methylamino)-5'-deoxyadenosine (MDL 73811, or AbeAdo) - An inhibitor of S-adenosylmethionine decarboxylase with antitrypanosomal activity” (Bioorg Med Chem, 2017).

Columns and labels:
[1] = Inhibition of Trypanosoma brucei AdoMetDC pre-incubated for 30 mins before AdoMet substrate addition by RapidFire-mass spectrometry
[2] = Inhibition of Trypanosoma brucei AdoMetDC without pre-incubation for 30 mins before AdoMet substrate addition by RapidFire-mass spectrometry
[3] = test system: Trypanosoma brucei; assay: Antitrypanosomal activity against Trypanosoma brucei Lister 427 bloodstream forms assessed as inhibition of parasite growth at 25 uM incubated for 48 hrs by ATP-bioluminescence cell viability assay; type: functional; details: Lister 427, 48 h, read-out: GI
Outline: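 Bloodstream-form Lister 427 cells grown in HMI-19, seeded at 3000 cells/mL; compound added as 100-fold intermediate dilution, final DMSO 0.1%. After 48 h culture, viability read by CellTiter-Glo ATP-bioluminescence. Tested 0.0038–25 µM in 3-fold steps, triplicate; no-cell and DMSO-only controls (0% and 100% viability) per plate; value is percent inhibition at 25 µM.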

[4] = test system: Liver; assay: (§1) Half life in human pooled liver microsomes at 1 uM in presence of NADPH by LC/MS/MS method; type: ADME, microsome; details: microsomes, 1 µM
[5] = test system: Liver; assay: (§2) Half life in mouse pooled liver microsomes at 1 uM in presence of NADPH by LC/MS/MS method; type: ADME, microsome; details: microsomes, 1 µM
[6] = test system: Trypanosoma brucei; assay: Antitrypanosomal activity against Trypanosoma brucei Lister 427 bloodstream forms assessed as inhibition of parasite growth incubated for 48 hrs by ATP-bioluminescence cell viability assay; type: functional; details: Lister 427, 48 h
[7] = test system: Trypanosoma brucei; assay: Inhibition of Trypanosoma brucei AdoMetDC at 50 uM without pre-incubation for 30 mins before AdoMet substrate addition by RapidFire-mass spectrometry
Outline: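 Inhibition without pre-incubation: substrate solution (80 µM AdoMet) added to compound before the enzyme solution (50 nM purified T. brucei AdoMetDC/prozyme); buffer Hepes pH 7.7 with 5 mM putrescine. Reaction ran 20 min, stopped with 1 M HCl, then analysed by RapidFire-MS.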

[8] = test system: Trypanosoma brucei brucei; assay: Antitrypanosomal activity against Trypanosoma brucei brucei; type: functional
[9] = Inhibition of His-tagged Trypanosoma brucei AdoMetDC expressed in Escherichia coli pre-incubated for 30 mins before AdoMet substrate addition
[10] = test system: Trypanosoma brucei; assay: Inhibition of Trypanosoma brucei AdoMetDC at 50 uM pre-incubated for 30 mins before AdoMet substrate addition by RapidFire-mass spectrometry
Outline: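 Purified T. brucei AdoMetDC/prozyme complex, 50 nM in the enzyme solution, pre-incubated 30 min with compound in DMSO before adding the substrate solution (80 µM AdoMet); Hepes pH 7.7, NaCl, 5 mM putrescine. Reaction 20 min, quenched with 1 M HCl; substrate and product quantified by RapidFire-MS.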

[11] = test system: MDCK-MDR1; assay: Apparent permeability in MDCK2-MDR1 cells at 3 uM incubated for 1 hr in absence of P-glycoprotein inhibitor GF120918 by LC/MS/MS method; type: ADME, cell-based, Canis lupus familiaris; details: dog, mdck-mdr1, 1 h
[12] = as §1; type: ADME, microsome; details: pooled liver microsomes
[13] = as §2; type: ADME, microsome; details: pooled liver microsomes

Compound | IC50 [1] [µM] | IC50 [2] [µM] | inhibition of growth at 25 µM [3] [%] | t1/2 [4] [h] | t1/2 [5] [h] | EC50 [6] [µM] | inhibition [7] [%] | EC50 [8] [µM] | IC50 [9] [µM] | inhibition [10] [%] | Papp [11] [×10⁻⁶ cm/s] | half-life at 1 µM [12] [min] | half-life at 1 µM [13] [min]
Cc1nc2c(N)ncnc2n1[C@@H]1O[C@H](CN(C)C/C=C\CNC(=O)OC(C)C)[C@@H](O)[C@H]1O | > 50 | > 50 | 35 | > 1.5 | > 1.5 |  |  |  |  |  |  |  | 
Cc1nc2c(N)ncnc2n1[C@@H]1O[C@H](CN(C/C=C\CN)C2CC2)[C@H]2OC(C)(C)O[C@H]21 | > 50 | > 50 |  | > 1.5 | > 1.5 | > 3 |  |  |  |  |  |  | 
CCC(=O)NC/C=C\CN(C)C[C@H]1O[C@@H](n2cnc3c(N)ncnc32)[C@H](OC(C)=O)[C@@H]1OC(C)=O | > 50 | > 50 |  | 1.25 | 0.0767 | > 25 |  |  |  |  |  |  | 
CCCC(=O)NC/C=C\CN(C)C[C@H]1O[C@@H](n2cnc3c(N)ncnc32)[C@H](OC(C)=O)[C@@H]1OC(C)=O | > 50 | > 50 |  | 0.85 | 0.05 | > 25 |  |  |  |  |  |  | 
CN(C/C=C\CN)C[C@H]1O[C@@H](n2cnc3c(N(C)C)ncnc32)[C@H](O)[C@@H]1O | 0.81 |  |  | > 1.5 | > 1.5 | 10 | 37 |  |  |  |  |  | 
CN(C/C=C\CN)C[C@H]1O[C@@H](n2cnc3c(N)ncnc32)[C@H](O)[C@@H]1O | 0.041 | 2.4 |  | > 1.5 | > 1.5 | 0.01 |  | 0.01 | 0.041 |  |  |  | 
CN(C/C=C\CN)C[C@H]1O[C@@H](n2cnc3c(N)ncnc32)[C@@H]2OC(C)(C)O[C@@H]21 | 3 |  |  | > 1.5 | > 1.5 | 0.42 | 22 |  |  |  |  |  | 
NC/C=C\CN(CCF)C[C@H]1O[C@@H](n2cnc3c(N)ncnc32)[C@H](O)[C@@H]1O |  | > 50 |  | > 1.5 | > 1.5 | > 25 |  |  |  | 36 |  |  | 
CC1(C)O[C@@H]2[C@H](O1)[C@@H](CN(C/C=C\CN)CCF)O[C@H]2n1cnc2c(N)ncnc21 | > 50 | > 50 |  | > 1.5 | > 1.5 | > 25 |  |  |  |  |  |  | 
Cc1nc2c(N)ncnc2n1[C@@H]1O[C@H](CN(C/C=C\CN)CCO)[C@H]2OC(C)(C)O[C@H]21 | > 50 | > 50 |  | > 1.5 | > 1.5 | > 25 |  |  |  |  |  |  | 
Cc1nc2c(N)ncnc2n1[C@@H]1O[C@H](CN(C)C/C=C\CNC(=O)OCc2ccccc2)[C@@H](O)[C@H]1O |  |  |  | 0.4 | 0.217 | 2.6 | 17 |  |  | 39 |  |  | 
CCOC(=O)NC/C=C\CN(C)C[C@H]1O[C@@H](n2c(C)nc3c(N)ncnc32)[C@H](O)[C@@H]1O |  |  |  | > 1.5 | > 1.5 |  | 40 |  |  | 40 |  |  | 
Cc1nc2c(N)ncnc2n1[C@@H]1O[C@H](CN(C)C/C=C\CN)[C@@H](O)[C@H]1O | 0.021 | 0.23 |  | > 1.5 | > 1.5 | 0.0018 |  | 0.0018 | 0.021 |  |  |  | 
CC(C)Nc1ncnc2c1ncn2[C@@H]1O[C@H](CN(C)C/C=C\CN)[C@@H](O)[C@H]1O | 0.11 | 7.1 |  | > 1.5 | > 1.5 | 2.5 |  |  |  |  |  |  | 
CC(=O)NC/C=C\CN(C)C[C@H]1O[C@@H](n2cnc3c(N)ncnc32)[C@H](O)[C@@H]1O | 18 | 13 |  | > 1.5 | > 1.5 | > 25 |  |  |  |  |  |  | 
CCC(=O)NC/C=C\CN(C)C[C@H]1O[C@@H](n2cnc3c(N)ncnc32)[C@H](O)[C@@H]1O | 25 | 19 |  | > 1.5 | > 1.5 | > 25 |  |  |  |  |  |  | 
CCOc1ncnc2c1ncn2[C@@H]1O[C@H](CN(C)C/C=C\CN)[C@@H](O)[C@H]1O | 0.6 |  |  | > 1.5 | > 1.5 | 0.36 | 33 |  |  |  |  |  | 
CCCC(=O)NC/C=C\CN(C)C[C@H]1O[C@@H](n2cnc3c(N)ncnc32)[C@H](O)[C@@H]1O | > 50 | > 50 |  | > 1.5 | > 1.5 | > 25 |  |  |  |  |  |  | 
Cc1nc2c(N)ncnc2n1[C@@H]1O[C@H](CN(C)C/C=C\CNC(=O)OC(C)(C)C)[C@H]2OC(C)(C)O[C@H]21 | > 50 | > 50 |  | < 0.0417 | < 0.0417 | > 25 |  |  |  |  | 5.1 |  | 
CNc1ncnc2c1ncn2[C@@H]1O[C@H](CN(C)C/C=C\CN)[C@H]2OC(C)(C)O[C@H]21 | 12 | > 50 | 37 | > 1.5 | > 1.5 |  |  |  |  |  |  |  | 
CC(=O)NC/C=C\CN(C)C[C@H]1O[C@@H](n2cnc3c(N)ncnc32)[C@H](OC(C)=O)[C@@H]1OC(C)=O | > 50 | > 50 |  | > 1.5 | 0.11 | > 25 |  |  |  |  |  |  | 
CC(=O)Oc1cc(C)cc(C)c1C(C)(C)CC(=O)NC/C=C\CN(C)C[C@H]1O[C@@H](n2cnc3c(N)ncnc32)[C@@H]2OC(C)(C)O[C@@H]21 | > 50 |  | 44 |  |  |  |  |  |  |  |  | ≤ 2.5 | ≤ 2.5
Cc1nc2c(N)ncnc2n1[C@@H]1O[C@H](CN(C/C=C\CNC(=O)OC(C)(C)C)C2CC2)[C@H]2OC(C)(C)O[C@H]21 | 42 | > 50 |  | < 0.0417 | < 0.0417 | 3 |  |  |  |  | 31.2 |  | 
CCCCCCCCC(=O)Nc1ncnc2c1ncn2[C@@H]1O[C@H](CN(C)C/C=C\CN)[C@H]2OC(C)(C)O[C@H]21 | 0.85 | 48 |  | 0.162 | 0.1 | 0.16 |  |  |  |  | 1 |  | 
Cc1nc2c(N)ncnc2n1[C@@H]1O[C@H](CN(C/C=C\CN)C2CC2)[C@@H](O)[C@H]1O | > 50 | > 50 |  | > 1.5 | > 1.5 | > 3 |  |  |  |  |  |  | 
CNc1ncnc2c1ncn2[C@@H]1O[C@H](CN(C)C/C=C\CN)[C@@H](O)[C@H]1O | 0.17 | 14 |  | > 1.5 | > 1.5 | 0.37 |  |  |  |  |  |  | 
CN(C/C=C\CN)C[C@H]1O[C@@H](n2cnc3cncnc32)[C@@H]2OC(C)(C)O[C@@H]21 | > 50 | > 50 |  | > 1.5 | 0.983 | > 25 |  |  |  |  |  |  | 
